Experimental data from ChEMBL document CHEMBL3585281, “Antibacterial Labdane Diterpenoids from Vitex vestita” (2015).
In brackets after ≈: the same amount, converted by molar mass.

Key:
Format in all cases: functional
Bacillus cereus [1] = test: Antibacterial activity against Bacillus cereus CIP 6624 after 18 hrs by agar dilution method; conditions: CIP 6624, 18 h
Summary of the method: (§1)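 Agar-dilution MIC against Gram-positive strains. Compounds in DMSO, geometric dilutions giving final 100−0.75 mg/L in Mueller Hinton agar. Strains grown 18 h at 37 °C in trypticase soy broth, diluted in sterile water, spotted by Steers inoculator (about 1000 UFC/spot). Plates incubated 18 h at 37 °C; DMSO blank; ofloxacin positive control. MIC = lowest concentration with no visible growth.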

Bacillus cereus [2] = test: Antibacterial activity against Bacillus cereus N190 after 18 hrs by agar dilution method; conditions: N190, 18 h; summary of the method: as §1
Bacillus cereus [3] = test: Antibacterial activity against Bacillus cereus N258 after 18 hrs by agar dilution method; conditions: N258, 18 h; summary of the method: as §1
Bacillus cereus [4] = test: Antibacterial activity against Bacillus cereus N349 after 18 hrs by agar dilution method; conditions: N349, 18 h; summary of the method: as §1
Bacillus spizizenii = test: Antibacterial activity against Bacillus subtilis ATCC 6633 after 18 hrs by agar dilution method; conditions: ATCC 6633, 18 h; summary of the method: as §1
Corynebacterium striatum = test: Antibacterial activity against Corynebacterium striatum N840 after 18 hrs by agar dilution method; conditions: N840, 18 h; summary of the method: as §1
Enterococcus avium = test: Antibacterial activity against Enterococcus avium CIP 104053 after 18 hrs by agar dilution method; conditions: CIP 104053, 18 h; summary of the method: as §1
[5] = system: Enterococcus casseliflavus; test: Antibacterial activity against Enterococcus casseliflavus N487 after 18 hrs by agar dilution method; conditions: N487, 18 h; summary of the method: as §1
[6] = system: Enterococcus casseliflavus; test: Antibacterial activity against Enterococcus casseliflavus CIP 103018 after 18 hrs by agar dilution method; conditions: CIP 103018, 18 h; summary of the method: as §1
Enterococcus durans = test: Antibacterial activity against Enterococcus durans CIP 104999 after 18 hrs by agar dilution method; conditions: CIP 104999, 18 h; summary of the method: as §1
Enterococcus faecalis [7] = test: Antibacterial activity against Enterococcus faecalis CIP 103214 after 18 hrs by agar dilution method; conditions: CIP 103214, 18 h; summary of the method: as §1
Enterococcus faecalis [8] = test: Antibacterial activity against Enterococcus faecalis CIP 104676 after 18 hrs by agar dilution method; conditions: CIP 104676, 18 h; summary of the method: as §1
Enterococcus faecalis [9] = test: Antibacterial activity against Enterococcus faecalis N491 after 18 hrs by agar dilution method; conditions: N491, 18 h; summary of the method: as §1
Enterococcus faecalis [10] = test: Antibacterial activity against Enterococcus faecalis N518 after 18 hrs by agar dilution method; conditions: N518, 18 h; summary of the method: as §1
Enterococcus faecalis [11] = test: Antibacterial activity against Enterococcus faecalis N520 after 18 hrs by agar dilution method; conditions: N520, 18 h; summary of the method: as §1
Enterococcus faecium [12] = test: Antibacterial activity against Enterococcus faecium CIP 103014 after 18 hrs by agar dilution method; conditions: CIP 103014, 18 h; summary of the method: as §1
Enterococcus faecium [13] = test: Antibacterial activity against Enterococcus faecium CIP 107387 after 18 hrs by agar dilution method; conditions: CIP 107387, 18 h; summary of the method: as §1
Enterococcus faecium [14] = test: Antibacterial activity against Enterococcus faecium N490 after 18 hrs by agar dilution method; conditions: N490, 18 h; summary of the method: as §1
Enterococcus faecium [15] = test: Antibacterial activity against Enterococcus faecium N507 after 18 hrs by agar dilution method; conditions: N507, 18 h; summary of the method: as §1
Enterococcus faecium [16] = test: Antibacterial activity against Enterococcus faecium N733 after 18 hrs by agar dilution method; conditions: N733, 18 h; summary of the method: as §1
Enterococcus faecium [17] = test: Antibacterial activity against Enterococcus faecium N823 after 18 hrs by agar dilution method; conditions: N823, 18 h; summary of the method: as §1
Enterococcus gallinarum [18] = test: Antibacterial activity against Enterococcus gallinarum CIP 105985 after 18 hrs by agar dilution method; conditions: CIP 105985, 18 h; summary of the method: as §1
Enterococcus gallinarum [19] = test: Antibacterial activity against Enterococcus gallinarum N489 after 18 hrs by agar dilution method; conditions: N489, 18 h; summary of the method: as §1
Enterococcus gallinarum [20] = test: Antibacterial activity against Enterococcus gallinarum N492 after 18 hrs by agar dilution method; conditions: N492, 18 h; summary of the method: as §1
Enterococcus hirae = test: Antibacterial activity against Enterococcus hirae CIP 5855 after 18 hrs by agar dilution method; conditions: CIP 5855, 18 h; summary of the method: as §1
Listeria innocua = test: Antibacterial activity against Listeria innocua E044 after 18 hrs by agar dilution method; conditions: E044, 18 h; summary of the method: as §1
Listeria monocytogenes [21] = test: Antibacterial activity against Listeria monocytogenes CIP 103575 after 18 hrs by agar dilution method; conditions: CIP 103575, 18 h; summary of the method: as §1
Listeria monocytogenes [22] = test: Antibacterial activity against Listeria monocytogenes N783 after 18 hrs by agar dilution method; conditions: N783, 18 h; summary of the method: as §1
Listeria monocytogenes [23] = test: Antibacterial activity against Listeria monocytogenes N836 after 18 hrs by agar dilution method; conditions: N836, 18 h; summary of the method: as §1
Listeria monocytogenes [24] = test: Antibacterial activity against Listeria monocytogenes N851 after 18 hrs by agar dilution method; conditions: N851, 18 h; summary of the method: as §1
Staphylococcus aureus [25] = test: Antibacterial activity against Staphylococcus aureus ATCC 25923 after 18 hrs by agar dilution method; conditions: ATCC 25923, 18 h; summary of the method: as §1
Staphylococcus aureus [26] = test: Antibacterial activity against Staphylococcus aureus ATCC 9144 oxford after 18 hrs by agar dilution method; summary of the method: as §1
Staphylococcus aureus [27] = test: Antibacterial activity against Staphylococcus aureus CIP 483 after 18 hrs by agar dilution method; conditions: CIP 483, 18 h; summary of the method: as §1
Staphylococcus aureus [28] = test: Antibacterial activity against Staphylococcus aureus CIP 53154 after 18 hrs by agar dilution method; conditions: CIP 53154, 18 h; summary of the method: as §1
Staphylococcus aureus [29] = test: Antibacterial activity against Staphylococcus aureus CIP 53156 after 18 hrs by agar dilution method; conditions: CIP 53156, 18 h; summary of the method: as §1
Staphylococcus aureus [30] = test: Antibacterial activity against Staphylococcus aureus CIP 5710 after 18 hrs by agar dilution method; conditions: CIP 5710, 18 h; summary of the method: as §1
Staphylococcus aureus [31] = test: Antibacterial activity against Staphylococcus aureus CIP 7625 after 18 hrs by agar dilution method; conditions: CIP 7625, 18 h; summary of the method: as §1
Staphylococcus aureus [32] = test: Antibacterial activity against Staphylococcus aureus CRBIP 2121 after 18 hrs by agar dilution method; conditions: CRBIP 2121, 18 h; summary of the method: as §1
[33] = system: Staphylococcus epidermidis; test: Antibacterial activity against Staphylococcus epidermidis CIP 53124 after 18 hrs by agar dilution method; conditions: CIP 53124, 18 h; summary of the method: as §1
[34] = system: Staphylococcus haemolyticus; test: Antibacterial activity against Staphylococcus haemolyticus CIP 8156 after 18 hrs by agar dilution method; conditions: CIP 8156, 18 h; summary of the method: as §1
[35] = system: Staphylococcus intermedius; test: Antibacterial activity against Staphylococcus intermedius N987 after 18 hrs by agar dilution method; conditions: N987, 18 h; summary of the method: as §1
[36] = system: Staphylococcus lugdunensis; test: Antibacterial activity against Staphylococcus lugdunensis ATCC 43809 after 18 hrs by agar dilution method; conditions: ATCC 43809, 18 h; summary of the method: as §1
[37] = system: Staphylococcus saprophyticus; test: Antibacterial activity against Staphylococcus saprophyticus CIP 76125 after 18 hrs by agar dilution method; conditions: CIP 76125, 18 h; summary of the method: as §1
[38] = system: Staphylococcus saprophyticus; test: Antibacterial activity against Staphylococcus saprophyticus E260 after 18 hrs by agar dilution method; conditions: E260, 18 h; summary of the method: as §1
Mammaliicoccus sciuri = test: Antibacterial activity against Staphylococcus sciuri N993 after 18 hrs by agar dilution method; conditions: N993, 18 h; summary of the method: as §1
Streptococcus agalactiae = test: Antibacterial activity against Streptococcus agalactiae CIP 103227 after 18 hrs by agar dilution method; conditions: ATCC 13813, 18 h; summary of the method: as §1

MIC (Bacillus cereus [1]): 6 µM (≈ 1.94 µg/mL)
MIC (Bacillus cereus [2]): 6 µM (≈ 1.94 µg/mL)
MIC (Bacillus cereus [3]): 6 µM (≈ 1.94 µg/mL)
MIC (Bacillus cereus [4]): 6 µM (≈ 1.94 µg/mL)
MIC (Bacillus spizizenii): 12 µM (≈ 3.88 µg/mL)
MIC (Corynebacterium striatum): 50 µM (≈ 16.2 µg/mL)
MIC (Enterococcus avium): 12 µM (≈ 3.88 µg/mL)
MIC [5]: 25 µM (≈ 8.08 µg/mL)
MIC [6]: 25 µM (≈ 8.08 µg/mL)
MIC (Enterococcus durans): 12 µM (≈ 3.88 µg/mL)
MIC (Enterococcus faecalis [7]): 25 µM (≈ 8.08 µg/mL)
MIC (Enterococcus faecalis [8]): 200 µM (≈ 64.6 µg/mL)
MIC (Enterococcus faecalis [9]): 12 µM (≈ 3.88 µg/mL)
MIC (Enterococcus faecalis [10]): 25 µM (≈ 8.08 µg/mL)
MIC (Enterococcus faecalis [11]): 200 µM (≈ 64.6 µg/mL)
MIC (Enterococcus faecium [12]): 25 µM (≈ 8.08 µg/mL)
MIC (Enterococcus faecium [13]): 12 µM (≈ 3.88 µg/mL)
MIC (Enterococcus faecium [14]): 12 µM (≈ 3.88 µg/mL)
MIC (Enterococcus faecium [15]): 25 µM (≈ 8.08 µg/mL)
MIC (Enterococcus faecium [16]): 12 µM (≈ 3.88 µg/mL)
MIC (Enterococcus faecium [17]): 25 µM (≈ 8.08 µg/mL)
MIC (Enterococcus gallinarum [18]): 12 µM (≈ 3.88 µg/mL)
MIC (Enterococcus gallinarum [19]): 12 µM (≈ 3.88 µg/mL)
MIC (Enterococcus gallinarum [20]): 25 µM (≈ 8.08 µg/mL)
MIC (Enterococcus hirae): 12 µM (≈ 3.88 µg/mL)
MIC (Listeria innocua): 12 µM (≈ 3.88 µg/mL)
MIC (Listeria monocytogenes [21]): 25 µM (≈ 8.08 µg/mL)
MIC (Listeria monocytogenes [22]): 12 µM (≈ 3.88 µg/mL)
MIC (Listeria monocytogenes [23]): 12 µM (≈ 3.88 µg/mL)
MIC (Listeria monocytogenes [24]): 25 µM (≈ 8.08 µg/mL)
MIC (Staphylococcus aureus [25]): 25 µM (≈ 8.08 µg/mL)
MIC (Staphylococcus aureus [26]): 12 µM (≈ 3.88 µg/mL)
MIC (Staphylococcus aureus [27]): 12 µM (≈ 3.88 µg/mL)
MIC (Staphylococcus aureus [28]): 12 µM (≈ 3.88 µg/mL)
MIC (Staphylococcus aureus [29]): 12 µM (≈ 3.88 µg/mL)
MIC (Staphylococcus aureus [30]): 12 µM (≈ 3.88 µg/mL)
MIC (Staphylococcus aureus [31]): 25 µM (≈ 8.08 µg/mL)
MIC (Staphylococcus aureus [32]): 12 µM (≈ 3.88 µg/mL)
MIC [33]: 6 µM (≈ 1.94 µg/mL)
MIC [35]: 25 µM (≈ 8.08 µg/mL)
MIC [36]: 12 µM (≈ 3.88 µg/mL)
MIC [37]: 25 µM (≈ 8.08 µg/mL)
MIC [38]: 25 µM (≈ 8.08 µg/mL)
MIC (Mammaliicoccus sciuri): 12 µM (≈ 3.88 µg/mL)
MIC (Streptococcus agalactiae): 3 µM (≈ 0.969 µg/mL)
Compound: O=C(N[C@H](CO)[C@H](O)c1ccc([N+](=O)[O-])cc1)C(Cl)Cl [CHLORAMPHENICOL]
MIC [34]: 6 µM (≈ 1.94 µg/mL)
